Substitutions are numbered along the chain they refer to. Entries after “also recorded” stand apart in the source; their conditions may differ. Non-standard residues stand in square brackets, D forms with d. No end group written: not given here. pT = C[C@@H](OP(=O)(O)O)[C@H](N)C(=O)O

The subject of experiment [1] is EGFP-EZH2. The format is cell-based, mouse. The note with it: 100 µM roscovitine, 2 h preincubation, HEK293T cells. In a few lines: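 HEK293T cells were transfected (Jetprime) with EGFP-tagged mouse EZH2, then preincubated with the CDK inhibitor roscovitine before lysis. EGFP-EZH2 was probed by immunoblot with a rabbit antibody raised against the Thr416-phosphorylated peptide (residues 410–421) coupled to KLH. The antibody was affinity-purified on non-phospho and phospho-peptide–BSA columns. Detection was by ECL imaging.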

In experiment [2] the target is NIPP1 FHA domain (Homo sapiens, UniProt Q12972). As to the kind of experiment: NMR titration. The format is binding. In a few lines:
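¹⁵N-labelled NIPP1 FHA domain was expressed in E. coli grown in M9 with ¹⁵NH₄Cl, His₆-MBP tag removed by TEV, and purified by size exclusion. The domain (0.1 mM) in 20 mM BisTris pH 6.3, 50 mM NaCl, 5 mM DTT was titrated with increasing mouse EZH2 dodecapeptide concentrations at 298 K (500 MHz, 2D ¹H,¹⁵N HSQC). Kd came from nonlinear fitting of CSP versus peptide concentration.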

Experiment [3] concerns EZH2-FHA interaction (EGFP-EZH2 / GST-FHA of NIPP1). As to the kind of experiment: Competition GST pull-down of EGFP-EZH2 with EZH2 dodecapeptides. Conditions: 1 mM of the indicated EZH2 dodecapeptides. In kind it is binding.
Experiment [4] deals with EED, SUZ12 and RbAp48. The experiment is described as follows: PRC2 components in immunoprecipitated EGFP-EZH2 complexes. The note with it: immunoblot, Supplementary Figure S5. In kind it is binding.
Experiment [5] has as its system PP1. The experiment is described as follows: PP1 associated with immunoprecipitated EGFP-EZH2. The format is binding. Conditions: HEK293T cell lysates, immunoblot. In a few lines:
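EGFP-EZH2 (wild-type or TP5 mutant; EGFP-βgal control) was transiently expressed in HEK293T cells and immunoprecipitated from lysates. Lysis buffers contained 20 mM NaF, 5 µM leupeptin, 0.5 mM PMSF and 0.5 mM benzamidine. Co-precipitated PP1 was detected by immunoblotting with ECL.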

Experiment [6] has as its system endogenous NIPP1. As to the kind of experiment: Co-immunoprecipitation of EZH2 fusions with endogenous NIPP1. In kind it is binding. The note with it: HEK293T cell lysates.
Experiment [7] has as its system EGFP-EZH2. The experiment is described as follows: Phosphorylation status of EGFP-EZH2 TP mutants in cells. The format is cell-based, mouse. Conditions: EGFP-EZH2 mutant from cells, immunoblot. In a few lines: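 EGFP-tagged mouse EZH2 variants (EGFP alone as control) were expressed in cells and isolated by EGFP trap. Elution used 0.2 M glycine pH 2.5 for 90 s, immediately neutralised with 1 M Tris pH 10.8. Eluates were immunoblotted with a pan-phospho-Thr-Pro antibody and an affinity-purified phospho-Thr416 (pTP5) antibody. Blots were visualised by ECL and quantified by densitometry.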
In general terms: A western blot detects proteins with antibodies after separation by electrophoresis.

In experiment [8] the test system is NIPP1-FHA domain. As to the kind of experiment: GST pull-down of EGFP-EZH2 TP mutants with GST-FHA. The format is binding. The note with it: Thr to Ala mutants, n = 4. In a few lines:
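Mouse EZH2 Thr→Ala mutants were made by site-directed mutagenesis in an EGFP-IRES-puro vector and transfected with Jetprime. Lysis buffers contained NaF, leupeptin, PMSF and benzamidine.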

Experiment [9] deals with EGFP-EZH2. The experiment is described as follows: In vitro phosphorylation of EGFP-EZH2 by cyclinA/CDK2. In kind it is biochemical, mouse. The note with it: autoradiography, γ32P-ATP, cyclinA/CDK2, 60 min, 30°C. In a few lines:
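Purified EGFP-tagged mouse EZH2 was incubated 60 min at 30°C with recombinant cyclinA/CDK2 (bacterially expressed). Buffer: 20 mM Tris/HCl pH 7.5, 2 mM DTT, 0.1 mg/ml BSA, 2 mM MgAc, 100 µM ATP, with or without γ³²P-ATP.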

Experiment [10] relates to EZH2, EED and SUZ12. The experiment is described as follows: EGFP trap of EGFP-NIPP1 and co-precipitation of core PRC2 components. In kind it is binding. The note with it: EGFP-NIPP1 WT or FHAm, HEK293T cell lysates. In a few lines: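 EGFP-NIPP1 is expressed in HEK293T cells by plasmid transfection (Jetprime) and captured by EGFP trap from lysates. Lysis buffer contains 20 mM NaF, 5 µM leupeptin, 0.5 mM PMSF and 0.5 mM benzamidine. Co-precipitated proteins are detected by immunoblotting, using anti-EZH2 (AC-22), an in-house rabbit anti-EED raised against His-EED, and anti-SUZ12 (3C1.2).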

The subject of experiment [11] is EGFP-EZH2. The experiment is described as follows: In vitro dephosphorylation of EGFP-EZH2 by PP1. In kind it is biochemical, mouse. In a few lines: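 Mouse EGFP-EZH2 is expressed in HEK293T cells and isolated by immunoprecipitation or EGFP trap. It is incubated 30 min at 30°C in 50 mM Tris/HCl pH 7.5, 1 mM DTT, 0.1 mg/ml BSA with one of: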
The target of experiment [12] is NIPP1 FHA domain (15N-labelled, for NMR). As to the kind of experiment: NMR titration.

Take `CC[C@H](CO)Nc1nc(NCc2ccccc2)c2ncn(C(C)C)c2n1` [roscovitine]: in experiment [1], the “binding of EGFP-EZH2 to GST-FHA” value is “abolished” and the “detection of EGFP-EZH2 by pTP5 antibody” value was “not detected”.

Regarding ANSRCQ(p)TPIKMK [pTP5], the saturation of binding entry in experiment [2] (10-fold molar excess of the peptide) was “Saturation was not achieved even after a 10-fold molar excess of the peptide”. Further, in experiment [2] (summary in Discussion), the “binding of purified FHA domain to EZH2-derived dodecapeptide” value is reported as “interacts rather poorly”. For the same molecule, the “EZH2-FHA interaction in presence of peptide” value in experiment [3] was “decreased EZH2-FHA interaction”.

Consider “EZH2-WT: EGFP- or Dam-tagged wild-type mouse EZH2”, for which the “abundance of EED, SUZ12 and RbAp48 in complex” value in experiment [4] was “equally abundant”. For the same molecule, the “associated PP1” value in experiment [5] is recorded as “contained the same amount of PP1”.

With “EZH2-mTP5: EZH2 with Thr416 (TP5) mutated to Ala”, the “abundance of EED, SUZ12 and RbAp48 in complex” value in experiment [4] is recorded as “equally abundant”. The “co-immunoprecipitation with endogenous NIPP1” value in experiment [6] is “no longer co-immunoprecipitated with endogenous NIPP1”. Besides, in [7], the pTP5 signal result is recorded as “not detected”. The “binding of EZH2 TP mutant to GST-FHA” value in experiment [8] is on record as “complete loss of binding”. For the same molecule, in experiment [9], the “in vitro phosphorylation of EZH2 by CDK2” value is listed as “moderately reduced”. Also, the “associated PP1” value in experiment [5] is on record as “contained the same amount of PP1”.

B1: EGFP-NIPP1: ectopically expressed EGFP-NIPP1 wild-type (protein)
chain: MAAAANSGSSLPLFDCPTWAGKPPPGLHLDVVKGDKLIEKLIIDEKKYYLFGRNPDLCDFTIDHQSCSRVHAALVYHKHLKRVFLIDLNSTHGTFLGHIRLEPHKPQQIPIDSTVSFGASTRAYTLREKPQTLPSAVKGDEKMGGEDDELKGLLGLPEEETELDNLTEFNTAHNKRISTLTIEEGNLDIQRPKRKRKNSRVTFSEDDEIINPEDVDPSVGRFRNMVQTAVVPVKKKRVEGPGSLGLEESGSRRMQNFAFSGGLYGGLPPTHSEAGSQPHGIHGTALIGGLPMPYPNLAPDVDLTPVVPSAVNMNPAPNPAVYNPEAVNEPKKKKYAKEAWPGKKPTPSLLI
modifications: left off: EGFP, end not stated, kept
Consider B1, for which the “co-precipitation of PRC2 components” value in experiment [10] is “Both EZH2 and EED co-precipitated; also recorded: SUZ12, which interacts directly with EZH2 but not with EED ([19]), only co-precipitated with the WT NIPP1 fusion”.

B2: NIPP1: recombinant His-NIPP1, or immunoprecipitated EGFP-NIPP1/PP1 complex (protein, UniProt Q12972 1-351, looked up)
Nuclear inhibitor of protein …: B1 chain
modifications: His tag
For the molecule B2, the “effect on PP1-mediated dephosphorylation of EGFP-EZH2” value in experiment [11] (500 nM PP1, recombinant His-NIPP1 4.5 µM to 55 nM) is given as “abolished”. For the same molecule, the “dephosphorylation of EGFP-EZH2 by immunoprecipitated NIPP1/PP1” value in experiment [11] (after pretreatment with trypsin) is “the immunoprecipitate dephosphorylated EGFP-EZH2”; in [11] (without trypsin pretreatment, co-precipitated PP1 present), “not dephosphorylated”.

B3: FHA mutant: EGFP-NIPP1 with mutated FHA domain (protein)
chain: B1 chain with S68A, R69A, V70A, H71A
modifications: left off: EGFP, end not stated, kept
With B3, in experiment [10], the “co-precipitation of PRC2 components” value is reported as “only EED co-sedimented”.

Take ANSRCQ[pT]PIKMK [EZH2 410-421 peptide, phosphorylated at Thr416 (pTP5)]: the Kd (as a rule, the equilibrium constant for the complex coming apart) in [12] was 1.9 mM.

These data come from PMC3553949 (Nucleic Acids Research, 2012).
